# Legend:
# [1] = Inhibition of growth in epothilone A resistant 1A9-A8 T-beta-274I mutant cell line after 72 hrs by SRB assay; type: functional, cell-based; conditions: Homo sapiens, 1A9, 72 h
# 1A9 [2] = assay: Relative resistance, IC50 for 1A9-A8 A8 T-beta-274I mutant/IC50 for 1A9; type: functional, Homo sapiens
# 1A9/ptx-10 [3] = assay: Relative resistance, IC50 for 1A9-PTX10 F-beta-270V mutant/IC50 for 1A9; type: functional, Homo sapiens
# 1A9/ptx-10 [4] = assay: Inhibition of growth in paclitaxel resistant 1A9-PTX10 F-beta-270V mutant cell line after 72 hrs by SRB assay; type: functional, cell-based; conditions: Homo sapiens, 1A9/ptx-10, 72 h
# Tubulin (Homo sapiens) = Tubulin (Homo sapiens) (UniProt P68371+Q9H4B7+P0DPH7+P68366+Q13509+Q71U36+P04350+Q3ZCM7+P07437+P68363+Q9BQE3+Q6PEY2+Q13885+Q9BVA1+Q9BUF5); assay: Induction of GTP-tubulin polymerization; type: protein-complex assay
# Outline: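 ED50 for induction of tubulin assembly, read by light scattering at 350 nm or by fluorescence in a 96-well format. GTP-tubulin was used unless otherwise stated. Some samples were run with GDP-tubulin and normalized to the GTP-tubulin scale. Some values are single determinations.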
# A2780 = assay: Cytotoxicity against A2780 cell line; type: cell-based; conditions: Homo sapiens
# PC-3 = assay: Cytotoxicity against PC3 cell line by MTT assay; type: cell-based; conditions: Homo sapiens
# 1A9 [5] = assay: Inhibition of growth in 1A9 cell line after 72 hrs; type: functional, cell-based; conditions: Homo sapiens, 1A9, 72 h
SMILES,IC50 [1],Ratio IC50 (1A9 [2]),Ratio IC50 (1A9/ptx-10 [3]),IC50 (1A9/ptx-10 [4]),ED50 (Tubulin (Homo sapiens)),IC50 (A2780),IC50 (PC-3),IC50 (1A9 [5])
C=CCCC(=O)O[C@@]12CO[C@@H]1C[C@H](O)[C@@]1(C)C(=O)[C@H](OC(C)=O)C3=C(C)[C@@H](OC(=O)[C@H](O)[C@@H](NC(=O)c4ccccc4)c4ccccc4OCC=C)C[C@@](O)([C@@H](OC(=O)c4ccccc4)[C@H]21)C3(C)C,148 nM,82,18,65 nM,420 nM,770 nM,128 nM,1.8 nM
CC(=O)O[C@H]1C(=O)[C@@]2(C)[C@@H]3[C@H](OC(=O)c4ccccc4)[C@]4(O)C[C@H](OC(=O)[C@H](O)[C@@H](NC(=O)c5ccccc5)c5ccccc5OCCCC(=O)O[C@]35CO[C@@H]5C[C@@H]2O)C(C)=C1C4(C)C,66.5 nM,3.5,1.8,35.9 nM,830 nM,18.5 nM,50 nM,18.9 nM
CC(=O)O[C@H]1C(=O)[C@@]2(C)[C@@H]3[C@H](OC(=O)c4ccccc4)[C@]4(O)C[C@H](OC(=O)[C@H](O)[C@@H](NC(=O)c5ccccc5)c5cccc(c5)/C=C/CCC(=O)O[C@]35CO[C@@H]5C[C@@H]2O)C(C)=C1C4(C)C,> 300 nM,>23,21,157 nM,1600 nM,680 nM,34 nM,12.9 nM
CC(=O)O[C@H]1C(=O)[C@@]2(C)[C@@H]3[C@H](OC(=O)c4ccccc4)[C@]4(O)C[C@H](OC(=O)[C@H](O)[C@@H](NC(=O)c5ccccc5)c5cccc(c5)OC/C=C/CCC(=O)O[C@]35CO[C@@H]5C[C@@H]2O)C(C)=C1C4(C)C,> 300 nM,>12,6.3,196 nM,–,650 nM,–,24.6 nM
COc1cccc(C(=O)O[C@H]2[C@@H]3[C@]45CO[C@@H]4C[C@H](O)[C@@]3(C)C(=O)[C@H](OC(C)=O)C3=C(C)[C@H](C[C@]2(O)C3(C)C)OC(=O)[C@H](O)[C@@H](NC(=O)c2ccccc2)c2ccccc2/C=C/CC(=O)O5)c1,–,–,–,–,570 nM,23.7 nM,6 nM,–
C=CCOc1cccc([C@H](NC(=O)c2ccccc2)[C@@H](O)C(=O)O[C@H]2C[C@@]3(O)[C@@H](OC(=O)c4ccccc4)[C@@H]4[C@]5(OC(=O)C=C)CO[C@@H]5C[C@H](O)[C@@]4(C)C(=O)[C@H](OC(C)=O)C(=C2C)C3(C)C)c1,–,–,–,–,1000 nM,1900 nM,550 nM,–
CC(=O)O[C@H]1C(=O)[C@@]2(C)[C@@H]3[C@H](OC(=O)c4ccccc4)[C@]4(O)C[C@H](OC(=O)[C@H](O)[C@@H](NC(=O)c5ccccc5)c5ccccc5OC/C=C\C(=O)O[C@]35CO[C@@H]5C[C@@H]2O)C(C)=C1C4(C)C,26.5 nM,3.8,17,126 nM,280 nM,14.5 nM,15 nM,7 nM
CC(=O)O[C@H]1C(=O)[C@@]2(C)[C@@H]3[C@H](OC(=O)c4ccccc4)[C@]4(O)C[C@H](OC(=O)[C@H](O)[C@@H](NC(=O)c5ccccc5)c5ccccc5OCCCCCC(=O)O[C@]35CO[C@@H]5C[C@@H]2O)C(C)=C1C4(C)C,–,–,–,–,760 nM,980 nM,51 nM,–
C=CC(=O)O[C@@]12CO[C@@H]1C[C@H](O)[C@@]1(C)C(=O)[C@H](OC(C)=O)C3=C(C)[C@@H](OC(=O)[C@H](O)[C@@H](NC(=O)c4ccccc4)c4ccccc4C=C)C[C@@](O)([C@@H](OC(=O)c4ccccc4)[C@H]21)C3(C)C,–,–,–,–,1400 nM,1600 nM,275 nM,–
CC(=O)O[C@H]1C(=O)[C@@]2(C)[C@@H]3[C@H](OC(=O)c4ccccc4)[C@]4(O)C[C@H](OC(=O)[C@H](O)[C@@H](NC(=O)c5ccccc5)c5ccccc5OCC/C=C/C(=O)O[C@]35CO[C@@H]5C[C@@H]2O)C(C)=C1C4(C)C,46.4 nM,3.8,9.2,157 nM,670 nM,20 nM,16 nM,12.2 nM
CC(=O)O[C@H]1C(=O)[C@@]2(C)[C@H]([C@H](OC(=O)c3ccccc3)[C@]3(O)C[C@H](OC(=O)[C@H](O)[C@@H](NC(=O)c4ccccc4)c4ccccc4)C(C)=C1C3(C)C)[C@]1(OC(C)=O)CO[C@@H]1C[C@@H]2O [PACLITAXEL],21.5 nM,–,–,157 nM,500 nM,–,5 nM,4.8 nM
CC(=O)O[C@H]1C(=O)[C@@]2(C)[C@@H]3[C@H](OC(=O)c4ccccc4)[C@]4(O)C[C@H](OC(=O)[C@H](O)[C@@H](NC(=O)c5ccccc5)c5cccc(c5)OCCCCCC(=O)O[C@]35CO[C@@H]5C[C@@H]2O)C(C)=C1C4(C)C,–,–,–,–,3400 nM,3600 nM,1000 nM,–
COc1cccc(C(=O)O[C@H]2[C@@H]3[C@]45CO[C@@H]4C[C@H](O)[C@@]3(C)C(=O)[C@H](OC(C)=O)C3=C(C)[C@H](C[C@]2(O)C3(C)C)OC(=O)[C@H](O)[C@@H](NC(=O)OC(C)(C)C)c2ccccc2/C=C/CC(=O)O5)c1,–,–,–,–,350 nM,> 6 nM,11 nM,–
CC(=O)O[C@H]1C(=O)[C@@]2(C)[C@@H]3[C@H](OC(=O)c4ccccc4)[C@]4(O)C[C@H](OC(=O)[C@H](O)[C@@H](NC(=O)OC(C)(C)C)c5ccccc5/C=C/CC(=O)O[C@]35CO[C@@H]5C[C@@H]2O)C(C)=C1C4(C)C,–,–,–,–,490 nM,1.4 nM,3.2 nM,–
CC(=O)O[C@H]1C(=O)[C@@]2(C)[C@@H]3[C@H](OC(=O)c4ccccc4)[C@]4(O)C[C@H](OC(=O)[C@H](O)[C@@H](NC(=O)c5ccccc5)c5cccc(c5)OCCCC(=O)O[C@]35CO[C@@H]5C[C@@H]2O)C(C)=C1C4(C)C,–,–,–,–,1400 nM,700 nM,53 nM,–
COc1cccc(C(=O)O[C@H]2[C@@H]3[C@]45CO[C@@H]4C[C@H](O)[C@@]3(C)C(=O)[C@H](OC(C)=O)C3=C(C)[C@H](C[C@]2(O)C3(C)C)OC(=O)[C@H](O)[C@@H](NC(=O)c2ccccc2)c2ccccc2C/C=C/C(=O)O5)c1,–,–,–,–,220 nM,17.7 nM,8.2 nM,–
COc1cccc(C(=O)O[C@H]2[C@@H]3[C@]45CO[C@@H]4C[C@H](O)[C@@]3(C)C(=O)[C@H](OC(C)=O)C3=C(C)[C@H](C[C@]2(O)C3(C)C)OC(=O)[C@H](O)[C@@H](NC(=O)OC(C)(C)C)c2ccccc2CCCC(=O)O5)c1,–,–,–,–,220 nM,0.49 nM,1.3 nM,–
C=CC(=O)O[C@@]12CO[C@@H]1C[C@H](O)[C@@]1(C)C(=O)[C@H](OC(C)=O)C3=C(C)[C@@H](OC(=O)[C@H](O)[C@@H](NC(=O)c4ccccc4)c4cccc(C=C)c4)C[C@@](O)([C@@H](OC(=O)c4ccccc4)[C@H]21)C3(C)C,–,–,–,–,1000 nM,1700 nM,320 nM,–
CC(=O)O[C@H]1C(=O)[C@@]2(C)[C@@H]3[C@H](OC(=O)c4ccccc4)[C@]4(O)C[C@H](OC(=O)[C@H](O)[C@@H](NC(=O)c5ccccc5)c5ccccc5OC/C=C/CCCCC(=O)O[C@]35CO[C@@H]5C[C@@H]2O)C(C)=C1C4(C)C,–,–,–,–,930 nM,1840 nM,500 nM,–
CC(=O)O[C@H]1C(=O)[C@@]2(C)[C@@H]3[C@H](OC(=O)c4ccccc4)[C@]4(O)C[C@H](OC(=O)[C@H](O)[C@@H](NC(=O)c5ccccc5)c5cccc(c5)OC/C=C\C(=O)O[C@]35CO[C@@H]5C[C@@H]2O)C(C)=C1C4(C)C,–,–,–,–,4600 nM,6300 nM,580 nM,–
CC(=O)O[C@H]1C(=O)[C@@]2(C)[C@@H]3[C@H](OC(=O)c4ccccc4)[C@]4(O)C[C@H](OC(=O)[C@H](O)[C@@H](NC(=O)c5ccccc5)c5cccc(c5)CCCCC(=O)O[C@]35CO[C@@H]5C[C@@H]2O)C(C)=C1C4(C)C,–,–,–,–,1400 nM,8800 nM,570 nM,–
C=CCCCC(=O)O[C@@]12CO[C@@H]1C[C@H](O)[C@@]1(C)C(=O)[C@H](OC(C)=O)C3=C(C)[C@@H](OC(=O)[C@H](O)[C@@H](NC(=O)c4ccccc4)c4cccc(OCC=C)c4)C[C@@](O)([C@@H](OC(=O)c4ccccc4)[C@H]21)C3(C)C,–,–,–,–,2200 nM,7400 nM,4600 nM,–

# Reference: ChEMBL document CHEMBL1141391 (J Med Chem, 2007)
